Reference: article PMC8232391 (Drug Design, Development and Therapy, 2021)

Columns and labels:
[1] = Stability of DUV in spiked human plasma samples; assay type: in vitro ADME
[2] = Stability of stock and working standard solutions of DUV; assay type: physicochemical; settings: refrigerator temperature (8°C) for 30 days
How it was run: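 Stock solutions (1.0 mg mL–1 in acetonitrile) and working standards diluted in mobile phase were held 24 h at room temperature and 30 days refrigerated (below 10°C). They were then analysed by the HPLC-FD method against freshly spiked calibration standards.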

C[C@H](Nc1ncnc2[nH]cnc12)c1cc2cccc(Cl)c2c(=O)n1-c1ccccc1 [DUV, 8-chloro-2-phenyl-3-[(1S)-1-(7H-purin-6-ylamino)ethyl]isoquinolin-1-one]
Time stable in spiked human plasma ([1]; autosampler storage conditions): ≥ 48 h
Time stable in spiked human plasma ([1]; room temperature on the bench): ≥ 6 h
Stability in spiked human plasma ([1]; three freeze–thaw cycles): stable
Stability in spiked human plasma ([1]; −80°C for 60 days): stable
Stability of stock and working standard solutions [2]: stable
